# Reference: article PMC10173409 (Science translational medicine, 2023)
# Like-named read-outs stand apart in the source and are kept apart here.
# Assays:
# [1] = tested on: thioglycolate-elicited mouse peritoneal neutrophils; assay: LPS/LTA-induced cytokine secretion from neutrophils, ELISA; format: cell-based; conditions: for dose dependence of cytokine inhibition, neutrophils: 50, 100 or 200 μg/ml, 8 h, Fig. S2; for cytokine suppression at 24 h, neutrophils: 24 h post-ligand stimulation, Fig. S3
# Procedure, shortened: (§1)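 C57BL/6J mice injected i.p. with 1 ml 3% thioglycolate. Peritoneal neutrophils collected day 1 (DMEM), macrophages day 3 (RPMI, 6 h adherence), both 2% FBS, 1x10⁵ cells/well after RBC lysis. Stimulated with P. aeruginosa LPS or S. aureus LTA (500 ng/ml); test peptide (50, 100 or 200 μg/ml) added 30 min before or after. Incubated 8 or 24 h, 37°C/5% CO₂. Supernatant IL-6, TNFα, G-CSF, CXCL1, CXCL2, CXCL10 measured by ELISA.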
# [2] = ref [20]; cited from earlier work
# [3] = tested on: human telomerase-immortalized corneal epithelial (hTCEpi) cells; assay: MTT cell viability; format: cell-based; conditions: discussion summary
# Procedure, shortened: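 hTCEpi (telomerase-immortalized human corneal epithelial) cells incubated 24 h with test peptide at 200 μg/ml (0.02% w/v), with a scrambled peptide as control. Viability was read by MTT assay.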
# [4] = tested on: amikacin-resistant P. aeruginosa keratitis isolate, mouse corneas; assay: Prophylaxis of P. aeruginosa keratitis; format: in vivo; conditions: 0.1% (5 μg) topical once 30 min before infection; 24 h; P < 0.01; Fig. 5D, E
# Procedure, shortened: (§2)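 C57BL/6J mice (both sexes, 10-12 wk), anesthetized with ketamine/dexmedetomidine i.p. One cornea per mouse, scarified with three 26g-needle abrasions. 5 μl test peptide (0.1% in saline, 5 μg) applied once, 30 min before amikacin-resistant P. aeruginosa 10⁵ CFU or S. aureus 10⁶ CFU. At 24 h: homogenate CFU on tryptic soy agar; collagenase-digested corneas analysed by flow cytometry for CD45⁺, Ly6B.2⁺F4/80⁻ and F4/80⁺ cells. n = 8-10, two experiments.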
# human MD2/TLR4 complex = assay: MD2 blocking assay; format: binding; conditions: for inhibition of LPS binding to MD2/TLR4 beads (in words): 30-min preincubation, peptide 60 μM, FITC-LPS 1 μg/ml, Fig. 3A; for inhibition of LPS binding to MD2/TLR4 beads with soluble MD2: soluble MD2 1 μg/ml present during preincubation with peptide 60 μM, Fig. 3B
# Procedure, shortened: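 Human MD2/TLR4-conjugated latex beads incubated with test peptide (60 μM), without or with soluble MD2 (1 μg/ml). Beads washed, then incubated with FITC-LPS (1 μg/ml). Percentage of LPS⁺ beads quantified by flow cytometry. Mean ± SEM, n = 3-5 independent experiments.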
# Pseudomonas aeruginosa = conditions: ref [20]; cited from earlier work
# red blood cells = assay: Hemolysis; format: cell-based; conditions: for toxic effect on blood cells: discussion summary; for hemolysis (amount of hemoglobin released): vs untreated samples, Fig. S1C
# immune cells [5] = assay: Toxic effect on immune cells; conditions: discussion summary
# mouse corneal epithelium [6] = assay: Corneal epithelial barrier function, fluorescein staining in vivo
# mouse corneal epithelium [7] = assay: Corneal wound healing; format: in vivo; conditions: 0.1% topical, 2.5 μg peptide three times within 24 h, 6 h and 24 h after wounding, vs saline and SC10, Fig. S1E
# Procedure, shortened: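 C57BL/6J mice, both sexes, 10–12 wk, anesthetised i.p. with ketamine/dexmedetomidine, reversed with atipamezole. Central 2 mm corneal epithelium removed with blade. Wounds got topical saline or test peptide (2.5 μg) three times within 24 h. Defects stained with 0.38% fluorescein immediately, 6 h and 24 h post-injury; stained area measured. One cornea per mouse.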
# [8] = tested on: cell surface/endosomal TLR3; assay: media poly; format: cell-based, mouse; conditions: neutrophils, high-molecular-weight poly(I:C) 1 μg/ml added to media; Fig. 1D
# Procedure, shortened: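 Thioglycolate-elicited mouse peritoneal neutrophils (collected day 1, DMEM/2% FBS) were stimulated with high-molecular-weight poly(I:C) (1 μg/ml) added to medium, alone or with test peptide, at 37°C/5% CO₂. Phospho-NFκB p65⁺ and phospho-IRF3⁺ cells were quantified by intracellular flow cytometry. Mean ± SD, N = 3 replicates.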
# [9] = tested on: amikacin-resistant P. aeruginosa, mouse corneas; assay: Treatment of established P. aeruginosa keratitis; format: in vivo; conditions: for total leukocytes, neutrophils and macrophages, P. aeruginosa treatment: 3 times daily, as early as one day post-treatment, Fig. 6C-F; for disease severity over the 3-day treatment course, P. aeruginosa: 5 μg in liposomes topical 3 times daily
# Procedure, shortened: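 Scarified C57BL/6J corneas (one per mouse) inoculated with amikacin-resistant P. aeruginosa (10⁵ CFU). From 24 h post-infection: test peptide in phosphatidylcholine/stearylamine/cholesterol liposomes (5 μg in 5 μl), or liposome vehicle, applied topically three times daily for 1 or 3 days. Blinded 0-16 clinical score from four opacity/epithelial features. Corneal CD45⁺ leukocytes, Ly6B.2⁺F4/80⁻ neutrophils and F4/80⁺ macrophages counted by flow cytometry.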
# [10] = tested on: thioglycolate-elicited mouse peritoneal macrophages; assay: LPS/LTA-induced cytokine secretion from macrophages, ELISA; format: cell-based; conditions: for dose dependence of cytokine inhibition, macrophages: 50, 100 or 200 μg/ml, 8 h, Fig. S2; for cytokine suppression at 24 h, macrophages: 24 h post-ligand stimulation, Fig. S3
# Procedure, shortened: as §1
# S. aureus, mouse corneas [11] = assay: Treatment of established S. aureus keratitis; format: in vivo; conditions: for infectious load, S. aureus treatment: 5 μg in liposomes, 3 times daily, Fig. 7G
# Procedure, shortened: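 C57BL/6J mice, both sexes, 10–12 wk. Corneas scarified with three 26g needle abrasions, inoculated with S. aureus 10⁶ CFU. From 24 h post-infection, 5 μg test peptide in 5 μl liposome mix (phosphatidylcholine/stearylamine/cholesterol) or liposome vehicle given topically three times daily for 1 or 3 days. Blinded daily scoring of four features (0–4 each, total 0–16). Endpoint CFU from corneal homogenates plated on tryptic soy agar.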
# [12] = tested on: TLR2, mouse peritoneal macrophages; assay: TLR2 endocytosis in macrophages, flow cytometry; format: cell-based; conditions: peptide alone 200 μg/ml (LTA 500 ng/ml), 1 h; Fig. 4D
# Procedure, shortened: (§3)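 Thioglycolate-elicited C57BL/6J peritoneal neutrophils (day 1) or adherent macrophages (day 3) incubated 1 h with test peptide alone. TLR2 localisation assessed by flow cytometry as cell-surface versus intracellular staining.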
# [13] = tested on: TLR2, mouse peritoneal neutrophils; assay: TLR2 endocytosis in neutrophils, flow cytometry; format: cell-based; conditions: peptide alone 200 μg/ml (LTA 500 ng/ml), 1 h; Fig. 4C
# Procedure, shortened: as §3
# hTCEpi cells = assay: TUNEL assay of DNA fragmentation; format: cell-based, human; conditions: 24-h incubation, Fig. S1B
# S. aureus, mouse corneas [14] = assay: Prophylaxis of S. aureus keratitis; format: in vivo; conditions: 0.1% (5 μg) topical once 30 min before 10^6 CFU, 24 h; for bacterial burden, S. aureus prophylaxis: Fig. 5H; for immune cell infiltration, S. aureus prophylaxis: Fig. 5I, J
# Procedure, shortened: as §2
# MD2/TLR4 complex = assay: LPS displacement assay; format: binding, human; conditions: 60 μM, 30 min; Fig. 3E
# Procedure, shortened: (§4)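 Beads conjugated with human MD2/TLR4 complex or TLR2 were preincubated with FITC-LPS or FITC-LTA (1 μg/ml) respectively, PBS-washed, then mixed with test peptide (60 μM). Percentage of ligand-positive beads was measured by flow cytometry. Mean ± SEM, n = 3-5 independent experiments.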
# TLR2 = assay: LTA displacement assay; format: binding, human; conditions: 60 μM, 30 min; Fig. 3F
# Procedure, shortened: as §4
# [15] = ref [20]; cited from earlier work; remark: listed apart in the source
# immune cells [16] = tested on: immune cells
# Staphylococcus aureus = conditions: ref [20]; cited from earlier work
# [17] = ref [49], [50]; cited from earlier work
# bacteria = conditions: high-salt media; ref [49], [50]; cited from earlier work
Substance,"dose dependence of cytokine inhibition, neutrophils [1]","cytokine suppression at 24 h, neutrophils [1]",toxic effect on corneal epithelial cells [3],"infiltrated leukocytes, neutrophils and macrophages, P. aeruginosa prophylaxis [4]",inhibition of LPS binding to MD2/TLR4 beads (in words) (human MD2/TLR4 complex),inhibition of LPS binding to MD2/TLR4 beads with soluble MD2 (human MD2/TLR4 complex),toxic effect on blood cells (red blood cells),hemolysis (amount of hemoglobin released) (red blood cells),"corneal barrier function, fluorescein staining (mouse corneal epithelium [6]; mouse, in vivo)",barrier restoration after wounding (re-epithelialization) (mouse corneal epithelium [7]),"total leukocytes, neutrophils and macrophages, P. aeruginosa treatment ([9]; 5 μg in liposomes)","dose dependence of cytokine inhibition, macrophages [10]","cytokine suppression at 24 h, macrophages [10]","infectious load, S. aureus treatment (S. aureus, mouse corneas [11])","TLR2 internalization, macrophages [12]","TLR2 internalization, neutrophils [13]",apoptosis (hTCEpi cells),"bacterial burden, S. aureus prophylaxis (S. aureus, mouse corneas [14])","immune cell infiltration, S. aureus prophylaxis (S. aureus, mouse corneas [14])","disease severity over the 3-day treatment course, P. aeruginosa ([9]; Fig. 6A, B)",further results
GGLSSVGGGS [KAMP10],dose-dependent,effective suppression,no detectable toxic effect,significantly reduced,effectively inhibited subsequent LPS binding,inhibitory effect was abolished,no detectable toxic effect,no difference from the baseline of untreated samples,remained stain-free,substantially accelerated,substantially reduced,dose-dependent,effective suppression,substantially reducing the infectious load,triggered internalization of TLR2,triggered internalization of TLR2,did not induce apoptosis,alleviated,alleviated,–,"binding affinity for LPS [2]: modest binding affinity; bactericidal mechanism, P. aeruginosa (Pseudomonas aeruginosa): perforated Pseudomonas aeruginosa membrane; toxic effect on immune cells (immune cells [5]): no detectable toxic effect; p65 and IRF3 phosphorylation, media poly(I:C) [8]: inhibited p65 and IRF3 phosphorylation; relative effect on disease severity, P. aeruginosa treatment ([9]; KAMP10 vs KAMP18C, 5 μg in liposomes, 1 DAT, Fig. 6A, B): effect more prominent"
"GLSGVGSGSG [SC10, reference compound]",–,–,–,–,"but not SC10, effectively inhibited",–,–,–,stain-free similarly to the SC10- or saline-treated controls,in contrast to saline and SC10,–,–,–,–,–,–,–,–,–,severity progression or lack of improvement,displacement of LPS from MD2/TLR4 beads (in words) (MD2/TLR4 complex): as opposed to SC10; displacement of LTA from TLR2 beads (in words) (TLR2): as opposed to SC10
"Benzalkonium chloride [BAK, reference compound]",–,–,–,–,–,–,–,–,–,–,–,–,–,–,–,–,–,–,–,–,"corneal barrier function, fluorescein staining (mouse corneal epithelium [6]; mice, one topical application at 0.1% in saline, Fig. S1D): high degree of fluorescein penetration"
RAIGGGLSSVGGGSSTIK [KAMP18C],dose-dependent,effective suppression,no detectable toxic effect,significantly reduced,effectively inhibited subsequent LPS binding,inhibitory effect was abolished,no detectable toxic effect,no difference from the baseline of untreated samples,remained stain-free,substantially accelerated,substantially reduced,dose-dependent,effective suppression,substantially reducing the infectious load,triggered internalization of TLR2,triggered internalization of TLR2,did not induce apoptosis,alleviated,alleviated,–,"binding affinity for LTA [15]: modest binding affinity; toxic effect on immune cells (immune cells [16]): no detectable toxic effect; relative effect on disease severity, S. aureus treatment (S. aureus, mouse corneas [11]; KAMP18C vs KAMP10, 5 μg in liposomes, Fig. 7A, B): more effective against S. aureus infection; bactericidal mechanism, S. aureus (Staphylococcus aureus): caused major damage to the cell envelope of Staphylococcus aureus"
LL-37,–,–,–,–,–,–,–,–,–,–,–,–,–,–,–,–,–,–,–,severity progression or lack of improvement,LPS- and LTA-neutralizing activity [17]: known LPS- and LTA-neutralizing activities; bactericidal activity of LL-37 (bacteria): characterized bactericidal activities in high-salt media
